Converted amounts (≈) assume the structure as drawn.

Assay [1] relates to Mycolicibacterium smegmatis. In words: Antimycobacterial activity against Mycobacterium smegmatis mc2155 after 48 hrs by microdilution resazurin assay. Type of assay: functional. The conditions noted are these: str. MC2 155, 48 h. The method in brief:
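Inoculum of M. smegmatis mc²155 grown in Dubos medium + 10% ADC; twofold serial dilutions in Dubos broth, 500 to 0.9 µg/mL. DMSO and isoniazid controls. 48 h at 37 °C, then 0.01% resazurin added, further 24 h. Growth is read as blue-to-pink change plus OD 530–630 nm.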

The test system of assay [2] is Mycobacterium tuberculosis. As to the kind of experiment: Antimycobacterial activity against Mycobacterium tuberculosis H37Rv after 6 days by microdilution resazurin assay. In kind it is functional. Particulars: 144 h. The method, boiled down:
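M. tuberculosis H37Rv inoculum grown in Dubos medium with 10% ADC. Twofold dilutions in Dubos broth, 500 to 0.9 µg/mL, with DMSO and isoniazid controls. Incubated 6 days at 37 °C, then 0.01% resazurin added for 24 h more. Read by colour change (blue to pink) and OD 530–630 nm. MIC95 (>95% growth inhibition) derived by curve fitting.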

As to `CC1(C)C=Cc2cc(C(O)c3ccccc3)ccc2O1` (stereo unspecified), the MIC95 in assay [1] and in assay [2] was 20 µg/mL (≈ 75.1 µM) in each case. Consider `CC1(C)C=Cc2c(ccc3oc4ccccc4c23)O1`, for which the MIC95 in assay [1] and in assay [2] was 10 µg/mL (≈ 40 µM) in each case. For `O=C(c1ccc(O)cc1)c1ccc(O)cc1`, the MIC95 in assay [1] came out at 62 µg/mL (≈ 289 µM); in assay [2], 125 µg/mL (≈ 584 µM). For `Oc1ccc2oc3ccc(O)cc3c2c1`, in that order: 15 µg/mL (≈ 74.9 µM) and 15 µg/mL (≈ 74.9 µM).

Turning to `CC(=O)c1ccc2oc3ccc4c(c3c2c1)C=CC(C)(C)O4`, the MIC95 in assay [1] and in assay [2] was > 500 µg/mL throughout.

`Oc1ccc2oc3ccccc3c2c1` gave an MIC95 in assay [2] of 25 µg/mL (≈ 136 µM). Regarding `CC1(C)C=Cc2cc(Oc3ccccc3)ccc2O1`, the MIC95 in assay [1] was 70 µg/mL (≈ 277 µM); in assay [2] it was > 500 µg/mL. For `C#CC(C)(C)Oc1ccc2oc3c(c2c1)CCCC3`, in that order: > 100 µg/mL and > 100 µg/mL.

`CC(=O)c1cc2oc3ccccc3c2c2c1OC(C)(C)CC2`: the MIC95 in assay [1] and in assay [2] was > 500 µg/mL in each case.

Regarding `NNC(=O)c1ccncc1` [ISONIAZID], the results for the MIC95 in assay [1] and in assay [2] were 12 µg/mL (≈ 87.5 µM) and 0.1 µg/mL (≈ 0.729 µM), respectively. `CC(=O)c1ccc2oc3ccc(C(C)=O)cc3c2c1`: the values for the MIC95 in assay [1] and in assay [2] were 5 µg/mL (≈ 19.8 µM) and 10 µg/mL (≈ 39.6 µM), respectively. Regarding `CC1(C)C=Cc2cc3oc4ccccc4c3c(Br)c2O1`, the MIC95 in assay [1] was found to be 120 µg/mL (≈ 365 µM); in assay [2] it was 30 µg/mL (≈ 91.1 µM). For `C#CC(C)(C)Oc1ccc2oc3ccc(C(C)=O)cc3c2c1`, in that order: > 100 µg/mL and > 100 µg/mL. For `CC1(C)C=Cc2cc(C(=O)c3ccc(O)cc3)ccc2O1`, in that order: 32 µg/mL (≈ 114 µM) and 62 µg/mL (≈ 221 µM). For `CC1(C)C=Cc2cc(C(=O)c3ccccc3)ccc2O1`, in that order: 20 µg/mL (≈ 75.7 µM) and 40 µg/mL (≈ 151 µM). As to `C#CC(C)(C)Oc1ccc(Oc2ccccc2)cc1`, the MIC95 in assay [1] and in assay [2] was > 100 µg/mL each time. On to `CC1(C)CCc2cc(Cc3ccccc3)ccc2O1`, for which the MIC95 is > 500 µg/mL in assay [1] and 30 µg/mL (≈ 119 µM) in assay [2]. For `CC1(C)C=Cc2cc(C(O)c3cccnc3)ccc2O1` (stereo unspecified), in that order: 62 µg/mL (≈ 232 µM) and 62 µg/mL (≈ 232 µM). Regarding `CC1(C)C=Cc2c(ccc3oc4c(c23)CCCC4)O1`, the MIC95 was > 500 µg/mL in assay [1] and 120 µg/mL (≈ 472 µM) in assay [2].

As for `CC(=O)c1cc2oc3ccccc3c2c2c1OC(C(C)C)C2` (stereo unspecified), the MIC95 in assay [1] and in assay [2] was > 500 µg/mL each time.

Consider `CC1(C)C=Cc2cc3oc4ccccc4c3cc2O1`, for which the values for the MIC95 in assay [1] and in assay [2] were 20 µg/mL (≈ 79.9 µM) and 35 µg/mL (≈ 140 µM), respectively. With `CC1(C)CCc2cc(C(=O)c3ccccc3)c(O)cc2O1`, the MIC95 stood at 4 µg/mL (≈ 14.2 µM) in assay [1] and 62 µg/mL (≈ 220 µM) in assay [2].

As to `C#CC(C)(C)Oc1cccc(-c2ccccc2)c1`, the MIC95 in assay [1] and in assay [2] was > 100 µg/mL each time. On to `CC1(C)CCc2c(c(Br)cc3oc4ccccc4c23)O1`, for which the MIC95 in assay [1] and in assay [2] was > 500 µg/mL in each case. As for `Oc1ccc2oc3c(c2c1)CCCC3`, the figures for the MIC95 in assay [1] and in assay [2] were 31 µg/mL (≈ 165 µM) and 500 µg/mL (≈ 2660 µM), respectively.

For the compound `CC1(C)CCc2cc(C(=O)c3ccccc3)ccc2O1`, the MIC95 is 50 µg/mL (≈ 188 µM) in assay [1] and 30 µg/mL (≈ 113 µM) in assay [2]. For `CC1(C)CCc2cc3oc4ccccc4c3cc2O1`, the MIC95 in assay [1] was 40 µg/mL (≈ 159 µM); in assay [2] it was > 500 µg/mL. For `CC1(C)C=Cc2cc(-c3ccccc3)ccc2O1`, in that order: > 500 µg/mL and > 500 µg/mL. For `C#CC(C)(C)Oc1ccc(-c2ccccc2)cc1`, in that order: > 100 µg/mL and > 100 µg/mL.

For the compound `CC1(C)CCc2c(ccc3oc4ccccc4c23)O1`, the MIC95 in assay [1] and in assay [2] was 10 µg/mL (≈ 39.6 µM) throughout.

Consider `CC(=O)c1ccc2oc3ccc(O)cc3c2c1`, for which the results for the MIC95 in assay [1] and in assay [2] were > 500 µg/mL and 8 µg/mL (≈ 35.4 µM), respectively.
